In ChEMBL document CHEMBL1136794, “l-2',3'-Didehydro-2',3'-dideoxy-3'-fluoronucleosides: synthesis, anti-HIV activity, chemical and enzymatic stability, and mechanism of resistance” (J Med Chem, 2003):

What was measured:
[1] = Cytotoxicity determined in uninfected PHA-stimulated human PBM cells (PBMCs), expressed as IC50; format: functional, cell-based; settings: PBMC
In short: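 Uninfected PHA-stimulated PBM cells from seronegative donors, isolated by single-step Ficoll-Hypaque, were seeded at 5 × 10⁴ cells/well with 10-fold serial drug dilutions. After 5 days at 37 °C in 5% CO2, MTT dye was added overnight, formazan solubilized 5 h, and absorbance read at 570 nm.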

Vero = experiment: Cytotoxicity determined in (african green monkey kidney) Vero cells, expressed as IC50; format: functional, cell-based; settings: Chlorocebus sabaeus
In short: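 Vero cells were seeded in log phase at 5 × 10³ cells/well with 10-fold serial drug dilutions and incubated 3 days at 37 °C in 5% CO2. Viability was read by MTT: overnight dye incubation, 5 h solubilization, absorbance at 570 nm.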

CCRF-CEM = experiment: Cytotoxicity determined in (T-lymphoblastoid cell line) CEM cells, expressed as IC50; format: functional, cell-based; settings: Homo sapiens
In short: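 CEM T-lymphoblastoid cells were seeded in log phase at 2.5 × 10³ cells/well with 10-fold serial drug dilutions and incubated 4 days at 37 °C in 5% CO2. Viability was read as MTT reduction: dye added overnight, formazan solubilized 5 h, absorbance at 570 nm.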

[2] = Activity against wild-type virus (HIV-1XXBRU) in human PBM cells, expressed as EC50
[3] = Activity against Lamivudine-resistant virus (HIV-1M184V) in human PBM cells, expressed as EC50; format: functional, cell-based
In short: (§1)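 PHA-stimulated (2-3 days) human PBM cells from seronegative donors, bulk-infected 1 h with molecular clones HIV-1 xxBru or M184V (100 TCID50/1 × 10⁷ cells in flask, or 200 TCID50/6 × 10⁵ cells/well in 24-well plate), then added to 10-fold serial compound dilutions. RPMI-1640 with IL-2 and DEAE-dextran; 5 days, 37 °C, 5% CO₂. Supernatant RT activity read out; EC50/EC90 by median effect method.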

[4] = Half life determined at pH 2 buffer solution; format: ADME
In short: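 Nucleosides were held in pH 2 buffer and followed by TLC every 10 min for the first 3 h, then up to 6 h, to estimate half-life.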

[5] = Fold increase ratio of HIV-1M184V to HIV-1XXBRU; format: functional
In short: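 PHA-stimulated PBM cells were infected for 1 h with the molecular clones HIV-1 xxBru (wild type) or HIV-1 M184Vpitt, then cultured 5 days with 10-fold serial dilutions. EC50 came from supernatant RT activity by the median effect method, and the ratio was taken as mutant EC50 over wild-type EC50.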

[6] = Activity against Lamivudine-resistant virus (HIV-1M184V) in human PBM cells, expressed as EC90; format: functional; settings: PBMC; in short: as §1

Nc1ccn([C@H]2C=C(F)[C@H](CO)O2)c(=O)n1
IC50 [1]: > 100 µM
IC50 (Vero): > 100 µM
IC50 (CCRF-CEM): > 100 µM

O=c1nc(O)ccn1[C@@H]1CC(F)(F)[C@H](CO)O1
IC50 [1]: > 100 µM
IC50 (Vero): > 100 µM
IC50 (CCRF-CEM): > 100 µM

Nc1ccn([C@@H]2CC(F)(F)[C@H](CO)O2)c(=O)n1
IC50 [1]: > 100 µM
IC50 (Vero): > 100 µM
IC50 (CCRF-CEM): > 100 µM

Cc1cn([C@H]2CC(F)(F)[C@H](CO)O2)c(=O)[nH]c1=O
IC50 [1]: > 100 µM
IC50 (Vero): > 100 µM
IC50 (CCRF-CEM): > 100 µM

Nc1ccn([C@@H]2C=C(F)[C@H](CO)O2)c(=O)n1
IC50 [1]: 86.9 µM
EC50 [2]: 23 nM
EC50 [3]: 2400 nM
IC50 (Vero): > 100 µM
IC50 (CCRF-CEM): > 100 µM
half-life [4]: 2880 min
FI [5]: 104
EC90 [6]: 15.7 µM

O=c1nc(O)ccn1[C@H]1CC(F)(F)[C@H](CO)O1
IC50 [1]: > 100 µM
IC50 (Vero): > 100 µM
IC50 (CCRF-CEM): > 100 µM

Nc1nc(=O)n([C@@H]2CC(F)(F)[C@H](CO)O2)cc1F
IC50 [1]: > 100 µM
IC50 (Vero): > 100 µM
IC50 (CCRF-CEM): > 100 µM

Nc1nc(=O)n([C@H]2CC(F)(F)[C@H](CO)O2)cc1F
IC50 [1]: > 100 µM
IC50 (Vero): > 100 µM
IC50 (CCRF-CEM): > 100 µM

Cc1cn([C@H]2C[C@H](N=[N+]=[N-])[C@@H](CO)O2)c(=O)[nH]c1=O [ZIDOVUDINE]
EC50 [2]: 10 nM
EC50 [3]: 3 nM
FI [5]: 0.3
EC90 [6]: 0.025 µM

Nc1ccn([C@@H]2CC[C@H](CO)O2)c(=O)n1
EC50 [2]: 170 nM
EC50 [3]: 2900 nM
half-life [4]: 60 min
FI [5]: 17
EC90 [6]: 28.2 µM

Cc1cn([C@@H]2C=C(F)[C@H](CO)O2)c(=O)nc1O
IC50 [1]: > 100 µM
IC50 (Vero): > 100 µM
IC50 (CCRF-CEM): > 100 µM

Nc1ncnc2c1ncn2[C@@H]1CC(F)(F)[C@H](CO)O1
IC50 [1]: > 100 µM
IC50 (Vero): > 100 µM
IC50 (CCRF-CEM): > 100 µM

Nc1nc(O)c2ncn([C@H]3CC(F)(F)[C@H](CO)O3)c2n1
IC50 [1]: > 100 µM
IC50 (Vero): > 100 µM
IC50 (CCRF-CEM): > 100 µM

Nc1ccn([C@@H]2CS[C@H](CO)O2)c(=O)n1 [LAMIVUDINE]
EC50 [2]: 35 nM
EC50 [3]: > 100000 nM
FI [5]: > 2860
EC90 [6]: > 100 µM

Nc1nc(O)c2ncn([C@@H]3C=C(F)[C@H](CO)O3)c2n1
IC50 [1]: 17.4 µM
IC50 (Vero): 36.5 µM
IC50 (CCRF-CEM): 58.4 µM

Nc1nc(=O)n([C@@H]2C=C(F)[C@H](CO)O2)cc1F
IC50 [1]: > 100 µM
EC50 [2]: 9 nM
EC50 [3]: 10900 nM
IC50 (Vero): > 100 µM
IC50 (CCRF-CEM): > 100 µM
FI [5]: 1210
EC90 [6]: 67.4 µM

Nc1ncnc2c1ncn2[C@H]1C=C(F)[C@H](CO)O1
IC50 [1]: > 100 µM
IC50 (Vero): > 100 µM
IC50 (CCRF-CEM): > 100 µM

OC[C@H]1O[C@@H](n2cnc3c(O)ncnc32)C=C1F
IC50 [1]: > 100 µM
IC50 (Vero): > 100 µM
IC50 (CCRF-CEM): > 100 µM

O=c1nc(O)ccn1[C@@H]1C=C(F)[C@H](CO)O1
IC50 [1]: > 100 µM
IC50 (Vero): > 100 µM
IC50 (CCRF-CEM): 30.1 µM

Nc1nc(O)c2ncn([C@@H]3CC(F)(F)[C@H](CO)O3)c2n1
IC50 [1]: > 100 µM
IC50 (Vero): > 100 µM
IC50 (CCRF-CEM): > 100 µM

Cc1cn([C@H]2C=C(F)[C@H](CO)O2)c(=O)nc1O
IC50 [1]: > 100 µM
IC50 (Vero): > 100 µM
IC50 (CCRF-CEM): > 100 µM

Nc1ncnc2c1ncn2[C@@H]1C=C(F)[C@H](CO)O1
IC50 [1]: > 100 µM
IC50 (Vero): > 100 µM
IC50 (CCRF-CEM): > 100 µM

Cc1cn([C@@H]2CC(F)(F)[C@H](CO)O2)c(=O)nc1O
IC50 [1]: > 100 µM
IC50 (Vero): > 100 µM
IC50 (CCRF-CEM): > 100 µM

Nc1ncnc2c1ncn2[C@H]1CC(F)(F)[C@H](CO)O1
IC50 [1]: > 100 µM
IC50 (Vero): > 100 µM
IC50 (CCRF-CEM): > 100 µM

Nc1nc(=O)n([C@H]2C=C(F)[C@H](CO)O2)cc1F
IC50 [1]: > 100 µM
IC50 (Vero): > 100 µM
IC50 (CCRF-CEM): > 100 µM

OC[C@@H]1O[C@@H](n2cnc3c(O)ncnc32)CC1(F)F
IC50 [1]: > 100 µM
IC50 (Vero): > 100 µM
IC50 (CCRF-CEM): > 100 µM

Nc1ccn([C@H]2CC(F)(F)[C@H](CO)O2)c(=O)n1
IC50 [1]: > 100 µM
IC50 (Vero): > 100 µM
IC50 (CCRF-CEM): > 100 µM

Nc1nc(O)c2ncn([C@H]3C=C(F)[C@H](CO)O3)c2n1
IC50 [1]: > 100 µM
IC50 (Vero): > 100 µM
IC50 (CCRF-CEM): > 100 µM

O=c1ccn([C@H]2C=C(F)[C@H](CO)O2)c(=O)[nH]1
IC50 [1]: > 100 µM
IC50 (Vero): > 100 µM
IC50 (CCRF-CEM): > 100 µM

OC[C@@H]1O[C@H](n2cnc3c(O)ncnc32)CC1(F)F
IC50 [1]: > 100 µM
IC50 (Vero): > 100 µM
IC50 (CCRF-CEM): > 100 µM
